The target of assay [1] is T1, Adenosine receptor A1 (Homo sapiens) (UniProt P30542).
T1 sequence (whole entry): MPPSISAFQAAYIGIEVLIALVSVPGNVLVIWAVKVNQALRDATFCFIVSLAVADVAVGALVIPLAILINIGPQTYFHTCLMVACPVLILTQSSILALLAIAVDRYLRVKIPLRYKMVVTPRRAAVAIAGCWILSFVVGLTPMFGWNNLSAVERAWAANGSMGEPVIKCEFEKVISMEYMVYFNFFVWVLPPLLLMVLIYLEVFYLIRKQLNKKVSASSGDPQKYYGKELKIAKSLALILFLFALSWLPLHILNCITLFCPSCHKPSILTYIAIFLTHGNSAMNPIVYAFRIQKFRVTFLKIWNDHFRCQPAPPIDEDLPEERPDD
Kind of assay: Percent change in cAMP content of CHO (Chinese hamster ovary) cells expressing human Adenosine A1 receptor at 1 uM. In kind it is functional, cell-based. The method in brief: (§1)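 CHO cells stably expressing human A1 receptor (~8000 fmol/mg protein) were grown in Ham's F-12 with 10% FBS and G-418 for 48 h to confluence. HCl (50 mM final) stopped the reaction, and cAMP was measured by radioimmunoassay. Values are % change versus no-compound control, mean ± SEM of six experiments.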

Assay [2] concerns the target Adenosine receptor A2a (Homo sapiens) (UniProt P29274). Kind of assay: Ability to displace the binding of [3H]-ZM 241385, to the ligand binding site of CHO:hA2A (human Adenosine A2A receptor) at concentration of 10 uM. Summed up:
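CHO:hA2A membranes (100 µg protein, ADA-treated) were incubated with 2 nM [3H]ZM 241385 in Tris-HCl with MgCl2, pH 7.4, for 60 min at 4 °C, with compound from DMSO (1% final). Nonspecific binding was taken with 1 µM ZM241385. After filtration, results are % displacement by 10 µM compound, ±STD, n = 3.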

The target of assay [3] is T1, Adenosine receptor A1 (Homo sapiens). Put plainly: Dissociation of [3H]CCPA from Adenosine A1 receptor in CHO cells at 10 uM as percent K-1. It counts as cell-based. The method in brief: (§2)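 [3H]CCPA was bound to ADA-treated CHO:hA1 membranes in 50 mM Tris-HCl pH 7.4 at 25 °C. Dissociation was started by adding R-PIA (1 µM) with test agent (10 µM), and specific binding was measured 2–180 min afterwards. Kinetic fits gave t1/2 and K-1, expressed as % change from control. Values are the mean of three experiments.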

The target of assay [4] is T2, Adenosine receptor A3 (Homo sapiens) (UniProt P0DMS8).
T2 sequence (whole entry): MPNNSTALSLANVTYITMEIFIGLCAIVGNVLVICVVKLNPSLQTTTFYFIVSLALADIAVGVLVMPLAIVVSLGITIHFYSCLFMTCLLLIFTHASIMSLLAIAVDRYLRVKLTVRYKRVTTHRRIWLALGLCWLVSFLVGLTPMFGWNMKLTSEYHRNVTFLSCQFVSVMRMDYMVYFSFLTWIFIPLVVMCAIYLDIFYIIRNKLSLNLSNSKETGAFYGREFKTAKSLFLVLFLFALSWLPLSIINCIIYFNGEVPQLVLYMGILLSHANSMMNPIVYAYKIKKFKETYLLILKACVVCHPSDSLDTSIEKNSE
Kind of assay: Ability to displace the binding of [3H]-MRE 3008-F20 to the ligand binding site of CHO:hA3 (human Adenosine receptor) at concentration of 10 uM. Summed up: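 Assays used 2 nM [3H]MRE 3008F20 on CHO:hA3 membranes (100 µg protein, ADA-treated) for 150 min at 4 °C, in Tris-HCl with MgCl2 and 1 mM EDTA, pH 7.4, with compound from DMSO (1% final). Bound ligand was separated by filtration. Results are % displacement by 10 µM compound, ±STD, n = 3.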

Assay [5] deals with T1, Adenosine receptor A1 (Homo sapiens). Put plainly: Percent change in cAMP content of CHO (Chinese hamster ovary) cells expressing human Adenosine A1 receptor at 0.1 uM. It counts as functional, cell-based. The method in brief:
as §1

Assay [6] shares this target. Put plainly: Ability to displace the binding of [3H]DPCPX to the ligand binding site of CHO:hA1 (human Adenosine A1 receptor) at concentration of 10 uM. The method in brief: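 Membranes came from hypotonic lysis of CHO:hA1 cells, a 100 000g pellet and ADA 2 U/mL treatment for 30 min at 37 °C. Membranes (100 µg protein) were incubated with 1 nM [3H]DPCPX in Tris-HCl pH 7.4 for 150 min at 25 °C, with compound added from DMSO (1% final). Nonspecific binding was taken with 1 µM DPCPX, and bound ligand was separated on GF/B filters.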

For assay [7] the target is unchanged. Kind of assay: Percent change in cAMP content of CHO (Chinese hamster ovary) cells expressing human Adenosine A1 receptor at 0.01 uM. It counts as functional, cell-based. The method in brief:
as §1

For assay [8] the target is unchanged. Kind of assay: Dissociation rate of [3H]CCPA from Adenosine A1 receptor expressing CHO cells at 10 uM as percent t1/2. It counts as cell-based. The method in brief: as §2
Assay [9] has the same target. Put plainly: Percent change in cAMP content of CHO (Chinese hamster ovary) cells expressing human Adenosine A1 receptor at 10 uM. It counts as functional, cell-based. Summed up: as §1

The structures appear in SMILES notation.

Adenosine receptor A2a (Homo sapiens), sequence (P29274 whole entry): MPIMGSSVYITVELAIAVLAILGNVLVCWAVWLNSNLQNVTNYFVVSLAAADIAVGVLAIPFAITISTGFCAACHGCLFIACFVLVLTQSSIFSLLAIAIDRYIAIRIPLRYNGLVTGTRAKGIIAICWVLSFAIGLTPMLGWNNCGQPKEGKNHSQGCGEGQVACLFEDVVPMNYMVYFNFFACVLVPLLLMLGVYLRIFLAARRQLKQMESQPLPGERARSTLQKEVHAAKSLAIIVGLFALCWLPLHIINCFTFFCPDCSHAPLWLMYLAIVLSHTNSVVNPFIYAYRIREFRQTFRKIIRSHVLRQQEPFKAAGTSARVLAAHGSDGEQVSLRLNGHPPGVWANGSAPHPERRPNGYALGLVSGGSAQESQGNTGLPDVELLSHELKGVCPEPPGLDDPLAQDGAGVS

Turning to `Nc1sc2c(c1C(=O)c1cccc3ccccc13)CCC2`, the Change was -29% in [1], -6% in [5], -0.6% in assay [7] and -60% in assay [9]. Moreover, the values for the inhibition in assay [2], in [4] and in assay [6] were -0%, -0% and 8%, respectively. The K-1 decrease in [3] was -0%. The T1/2 increase in [8] was -0%.

Take `Nc1sc2c(c1C(=O)c1ccc(I)c3ccccc13)CCC2`: the Change in [1] is -22%; in [5], -8%; in assay [7] it was -6%; in assay [9], -75%. The values for the inhibition in assay [2], in assay [4] and in assay [6] were -0%, -0% and 3.3%, respectively. For the same compound, the K-1 decrease in assay [3] stood at 29%. Also, the T1/2 increase in [8] was determined as 41%.

On to `Nc1sc2c(c1C(=O)c1ccc(Br)c3ccccc13)CCC2`, for which the Change in [1] is -14%; in [5] it was 19%; in assay [7], 3%; in [9], -67%. The inhibition in assay [2] is -0%; in assay [4] it was 22%; in [6], -0%. In addition, the K-1 decrease in assay [3] is 4%. The T1/2 increase in [8] was determined as 4%.

Regarding `Nc1sc2c(c1C(=O)c1ccc(Cl)c3ccccc13)CCCC2`, the Change in assay [1] was -25%; in assay [5], 3%; in [7], -11%; in assay [9], -44%. Also, the inhibition in assay [2] was -0%; in assay [4] it was 30.5%; in assay [6] it was 4.8%. The K-1 decrease in assay [3] is 27%. Besides, the T1/2 increase in [8] turned out to be 36%.

Take `COc1ccc(C(=O)c2c(N)sc3c2CCC3)c2ccccc12`: the Change in assay [1] was -8%; in [5], -3%; in assay [7], -6%; in [9], -35%. For the same compound, the inhibition in assay [2] was -0%; in assay [4], 57%; in assay [6], 19%.

`Nc1sc2c(c1C(=O)c1ccc3ccccc3c1)CCN(Cc1ccccc1)C2`: the Change in assay [1] was -18%; in assay [5] it was -12%; in assay [7] it was -11%; in [9], -60%. In addition, the inhibition in assay [2] is -0%; in assay [4], 22%; in assay [6], 2.5%.

`Cc1cc(C(=O)c2c(N)sc3c2CCC3)cc2ccccc12`: the Change in [1] was -13%; in [5], -7%; in assay [7], -0%; in assay [9], -34%. The figures for the inhibition in assay [2], in assay [4] and in assay [6] were -0%, -0% and 6%, respectively.

For `Nc1sc2ccccc2c1C(=O)c1cccc2ccccc12`, the Change in assay [1] was 1%; in [5], 9%; in assay [7], 17%; in [9], -37%. Moreover, the inhibition in assay [2] was -0%; in assay [4], 19%; in assay [6], 13.5%.

As to `Nc1sc2c(c1C(=O)c1ccc3ccccc3c1)CCN(Cc1ccccc1F)C2`, the Change is -10% in [1], -3% in assay [5], -3% in assay [7] and -31% in [9]. For the same compound, the inhibition was -0% in [2], -0% in assay [4] and 3% in assay [6].

With `Cc1sc(N)c(C(=O)c2cc(C)c3cc(Cl)ccc3c2)c1C`, the Change was -18% in assay [1], -0% in assay [5], -0% in [7] and -24% in assay [9]. The inhibition in assay [2] was -0%; in assay [4], -0%; in assay [6], 4%.

Regarding `Cc1sc(N)c(C(=O)c2ccc3ccccc3c2)c1C`, the Change was -8% in assay [1], -4% in assay [5], -1% in assay [7] and -28% in assay [9]. The inhibition in [2], in assay [4] and in assay [6] was -0% in each case.

As a reminder, the inhibition is the drop in the measured response relative to a control, in per cent.

These data come from ChEMBL document CHEMBL1145774, “Synthesis and biological effects of novel 2-amino-3-naphthoylthiophenes as allosteric enhancers of the A1 adenosine receptor” (J Med Chem, 2003).
